From ChEMBL document CHEMBL1125626, “Synthesis and structure-activity relationship of new cephalosporins with amino heterocycles at C-7. Dependence of the antibacterial spectrum and beta-lactamase stability on the pKa of the C-7 heterocycle” (1991)
≈ marks a conversion by molar mass, not a printed value.

Experiments:
Proteus mirabilis [1] = assay: Minimum inhibitory concentration against Proteus mirabilis A18(inoculum, 10e5 cfu per spot). Parentheses value indicate inoculum, 10e2 cfu per spot; type: functional
In short: (§1)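 MIC in µg/mL in Jewell and Permain growth medium. Each strain was spot-inoculated at 10^5 cfu per spot; the bracketed values come from a 10^2 cfu per spot inoculum.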

Escherichia coli [2] = assay: Minimum inhibitory concentration against Escherichia coli A8(inoculum, 10e5 cfu per spot). Parentheses value indicate inoculum, 10e2 cfu per spot; type: functional; in short: as §1
Staphylococcus aureus [3] = assay: Minimum inhibitory concentration against Staphylococcus aureus A6(inoculum, 10e5 cfu per spot). Parentheses value indicate inoculum, 10e2 cfu per spot; type: functional; in short: as §1
Klebsiella pneumoniae [4] = assay: Minimum inhibitory concentration against Klebsiella pneumoniae A24(inoculum, 10e5 cfu per spot). Parentheses value indicate inoculum, 10e2 cfu per spot; type: functional; in short: as §1
Enterobacter cloacae [5] = assay: Minimum inhibitory concentration against Enterobacter cloacae A13(inoculum, 10e5 cfu per spot). Parentheses value indicate inoculum, 10e2 cfu per spot; type: functional; in short: as §1
Escherichia coli [6] = assay: Minimum inhibitory concentration against Escherichia coli DC2 (inoculum, 10e4 cfu per spot); type: functional
In short: (§2)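 MIC in µg/mL, determined in Jewell and Permain growth medium with spot inoculation at 10^4 cfu per spot. P99 is described as a constitutive type I lactamase producer.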

Enterobacter cloacae [7] = assay: Minimum inhibitory concentration against Enterobacter cloacae P99 (inoculum, 10e4 cfu per spot); type: functional; in short: as §2
Proteus vulgaris [8] = assay: Minimum inhibitory concentration against Proteus vulgaris Pv9(inoculum, 10e5 cfu per spot). Parentheses value indicate inoculum, 10e2 cfu per spot
Staphylococcus aureus [9] = assay: Minimum inhibitory concentration against Staphylococcus aureus A4(inoculum, 10e5 cfu per spot). Parentheses value indicate inoculum, 10e2 cfu per spot; type: functional; in short: as §1
Enterobacter cloacae [10] = assay: Minimum inhibitory concentration against Enterobacter cloacae P99 (inoculum, 10e4 cfu per spot)(type I lactamase producer); type: functional; in short: as §2
Klebsiella aerogenes [11] = assay: Minimum inhibitory concentration against Klebsiella aerogenes X6 (inoculum, 10e4 cfu per spot); type: functional; in short: as §2
Pseudomonas aeruginosa [12] = assay: Minimum inhibitory concentration against Pseudomonas aeruginosa A21(inoculum, 10e5 cfu per spot). Parentheses value indicate inoculum, 10e2 cfu per spot; type: functional; in short: as §1
Klebsiella aerogenes [13] = assay: Minimum inhibitory concentration against Klebsiella aerogenes X5L (inoculum, 10e4 cfu per spot); type: functional; in short: as §2
Streptococcus pyogenes = assay: Minimum inhibitory concentration against Streptococcus pyogenes (inoculum, 10e5 cfu per spot) A1; type: functional
In short: (§3)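 MIC in µg/mL, determined in Jewell and Permain growth medium with spot inoculation at 10^5 cfu per spot.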

Escherichia coli [14] = assay: Minimum inhibitory concentration against Escherichia coli DCO (inoculum, 10e4 cfu per spot); type: functional; in short: as §2
Escherichia coli [15] = assay: Minimum inhibitory concentration against Escherichia coli X4 (inoculum, 10e4 cfu per spot)
Serratia marcescens [16] = assay: Minimum inhibitory concentration against Serratia marcescens A16(inoculum, 10e5 cfu per spot). Parentheses value indicate inoculum, 10e2 cfu per spot; type: functional; in short: as §1
Escherichia coli [17] = assay: Minimum inhibitory concentration against Escherichia coli TEM X3 (inoculum, 10e4 cfu per spot)(TEM I type lactamase producer)
Proteus mirabilis [18] = assay: Minimum inhibitory concentration against Proteus mirabilis A18 (inoculum, 10e5 cfu per spot); type: functional; in short: as §3
Enterobacter cloacae [19] = assay: Minimum inhibitory concentration against Enterobacter cloacae A13(inoculum, 10e2 cfu per spot)
Serratia marcescens [20] = assay: Minimum inhibitory concentration against Serratia marcescens A16 (inoculum, 10e5 cfu per spot); type: functional; in short: as §3
Pseudomonas aeruginosa [21] = assay: Minimum inhibitory concentration against Pseudomonas aeruginosa A21 (inoculum, 10e5 cfu per spot); type: functional; in short: as §3
Staphylococcus aureus [22] = assay: (§4) Minimum inhibitory concentration against Staphylococcus aureus A5(inoculum, 10e5 cfu per spot); type: functional; in short: as §3
Escherichia coli [23] = assay: Minimum inhibitory concentration against Escherichia coli A8 (inoculum, 10e5 cfu per spot); type: functional; in short: as §3
Enterobacter cloacae [24] = assay: Minimum inhibitory concentration against Enterobacter cloacae A13(inoculum, 10e5 cfu per spot); type: functional; details: in the assay text read “10e2 cfu per spot” for “10e5 cfu per spot”
Staphylococcus aureus [25] = assay: Minimum inhibitory concentration against Staphylococcus aureus A6 (inoculum, 10e5 cfu per spot); type: functional; in short: as §3
[26] = as §4; type: functional; in short: as §3
Staphylococcus aureus [27] = assay: as §4; type: functional; details: in the assay text read “10e2 cfu per spot” for “10e5 cfu per spot”
Staphylococcus aureus [28] = assay: Minimum inhibitory concentration against Staphylococcus aureus A4 (inoculum, 10e5 cfu per spot); type: functional; in short: as §3
Proteus mirabilis [29] = assay: Minimum inhibitory concentration against Proteus mirabilis A18(inoculum, 10e5 cfu per spot); type: functional; in short: as §3
Klebsiella pneumoniae [30] = assay: Minimum inhibitory concentration against Klebsiella pneumoniae A24 (inoculum, 10e5 cfu per spot); type: functional; in short: as §3
Proteus vulgaris [31] = assay: Minimum inhibitory concentration against Proteus vulgaris Pv9 (inoculum, 10e5 cfu per spot)
Enterobacter cloacae [32] = assay: Minimum inhibitory concentration against Enterobacter cloacae A13 (inoculum, 10e5 cfu per spot); type: functional; in short: as §3

Row | Compound | MIC (Escherichia coli [6]) [µg/mL] | MIC (Enterobacter cloacae [7]) [µg/mL] | MIC (Enterobacter cloacae [10]) [µg/mL] | MIC (Klebsiella aerogenes [11]) [µg/mL] | MIC (Klebsiella aerogenes [13]) [µg/mL] | MIC (Streptococcus pyogenes) [µg/mL] | MIC (Escherichia coli [14]) [µg/mL] | MIC (Escherichia coli [15]) [µg/mL] | MIC (Escherichia coli [17]) [µg/mL] | MIC (Proteus mirabilis [18]) [µg/mL] | MIC (Enterobacter cloacae [19]) [µg/mL] | MIC (Serratia marcescens [20]) [µg/mL] | MIC (Pseudomonas aeruginosa [21]) [µg/mL] | MIC (Escherichia coli [23]) [µg/mL] | MIC (Enterobacter cloacae [24]) [µg/mL] | MIC (Staphylococcus aureus [25]) [µg/mL] | MIC (Staphylococcus aureus [27]) [µg/mL] | further results
1 | CC1=C(C(=O)OC(c2ccccc2)c2ccccc2)N2C(=O)[C@@H](NC3=NC4CC4N3)C2SC1 (some centres not stated) | 0.5 (≈ 1.09 µM) | 1 (≈ 2.17 µM) | 2 (≈ 4.34 µM) | 2 (≈ 4.34 µM) | 2 (≈ 4.34 µM) | 128 (≈ 278 µM) | 1 (≈ 2.17 µM) | 1 (≈ 2.17 µM) | 1 (≈ 2.17 µM) |  |  |  |  |  |  |  |  | MIC (Proteus mirabilis [1]): > 256 µg/mL; MIC (Escherichia coli [2]): 2 µg/mL (≈ 4.34 µM); MIC (Staphylococcus aureus [3]): > 256 µg/mL; MIC (Klebsiella pneumoniae [4]): 1 µg/mL (≈ 2.17 µM); MIC (Enterobacter cloacae [5]): 4 µg/mL (≈ 8.69 µM); MIC (Proteus vulgaris [8]): > 256 µg/mL; MIC (Staphylococcus aureus [9]): > 256 µg/mL; MIC (Pseudomonas aeruginosa [12]): 256 µg/mL (≈ 556 µM); MIC (Serratia marcescens [16]): 4 µg/mL (≈ 8.69 µM)
2 | CC1=C(C(=O)OC(c2ccccc2)c2ccccc2)N2C(=O)[C@@H](Nc3nc4ccccc4[nH]3)C2SC1 (some centres not stated) |  |  |  |  |  | 40 (≈ 80.5 µM) |  |  |  | 8 (≈ 16.1 µM) |  | 200 (≈ 403 µM) | > 1000 | 8 (≈ 16.1 µM) | 8 (≈ 16.1 µM) | 40 (≈ 80.5 µM) |  | MIC [26]: 8 µg/mL (≈ 16.1 µM)
3 | CC1=C(C(=O)OC(c2ccccc2)c2ccccc2)N2C(=O)[C@@H](Nc3nc4ccccc4o3)C2SC1 (some centres not stated) |  |  |  |  |  | 200 (≈ 402 µM) |  |  |  | 1000 (≈ 2010 µM) | 1000 (≈ 2010 µM) | > 1000 | > 1000 | > 1000 |  | 8 (≈ 16.1 µM) | 8 (≈ 16.1 µM) | 

Continued by falling MIC (Streptococcus pyogenes), values first:

Row | MIC (Escherichia coli [6]) [µg/mL] | MIC (Enterobacter cloacae [7]) [µg/mL] | MIC (Enterobacter cloacae [10]) [µg/mL] | MIC (Klebsiella aerogenes [11]) [µg/mL] | MIC (Klebsiella aerogenes [13]) [µg/mL] | MIC (Streptococcus pyogenes) [µg/mL] | MIC (Escherichia coli [14]) [µg/mL] | MIC (Escherichia coli [15]) [µg/mL] | MIC (Escherichia coli [17]) [µg/mL] | MIC (Proteus mirabilis [18]) [µg/mL] | MIC (Enterobacter cloacae [19]) [µg/mL] | MIC (Serratia marcescens [20]) [µg/mL] | MIC (Pseudomonas aeruginosa [21]) [µg/mL] | MIC (Escherichia coli [23]) [µg/mL] | MIC (Enterobacter cloacae [24]) [µg/mL] | MIC (Staphylococcus aureus [25]) [µg/mL] | MIC (Staphylococcus aureus [27]) [µg/mL] | Compound | further results
4 |  |  |  |  |  | 40 (≈ 77.9 µM) |  |  |  | 1000 (≈ 1950 µM) | > 1000 | > 1000 | > 1000 | > 1000 |  |  |  | CC1=C(C(=O)OC(c2ccccc2)c2ccccc2)N2C(=O)[C@@H](Nc3nc4ccccc4s3)C2SC1 (some centres not stated) | MIC (Staphylococcus aureus [22]): 1 µg/mL (≈ 1.95 µM)
5 |  |  |  |  |  | 1 (≈ 1.75 µM) |  |  |  | 200 (≈ 350 µM) |  | 1000 (≈ 1750 µM) | > 1000 | 200 (≈ 350 µM) | 200 (≈ 350 µM) | 0.5 (≈ 0.875 µM) | 0.5 (≈ 0.875 µM) | CC(=O)OCC1=C(C(=O)OC(c2ccccc2)c2ccccc2)N2C(=O)[C@@H](Nc3nc4ccccc4s3)C2SC1 (some centres not stated) | 
6 | 0.06 (≈ 0.106 µM) | 2 (≈ 3.52 µM) | 256 (≈ 450 µM) | 4 (≈ 7.03 µM) | 128 (≈ 225 µM) | 1 (≈ 1.76 µM) | 1 (≈ 1.76 µM) | 1 (≈ 1.76 µM) | 4 (≈ 7.03 µM) |  |  | 128 (≈ 225 µM) | > 256 | 2 (≈ 3.52 µM) |  | 2 (≈ 3.52 µM) |  | CC(=O)OCC1=C(C(=O)OC(c2ccccc2)c2ccccc2)N2C(=O)[C@@H](Nc3nc4cc(C)ccc4[nH]3)C2SC1 (some centres not stated) | MIC (Staphylococcus aureus [28]): 16 µg/mL (≈ 28.1 µM); MIC (Proteus mirabilis [29]): 4 µg/mL (≈ 7.03 µM); MIC (Klebsiella pneumoniae [30]): 4 µg/mL (≈ 7.03 µM); MIC (Proteus vulgaris [31]): 256 µg/mL (≈ 450 µM); MIC (Enterobacter cloacae [32]): 256 µg/mL (≈ 450 µM)
